Data from PMC10634270 (ACS Omega, 2023).

Columns and labels:
[1] = tested on: Hs27 fibroblasts; experiment: Cell viability MTT assay on Hs27 fibroblasts; assay type: cell-based, human; conditions: for cytotoxicity against Hs27 fibroblasts (in words): either human cell line
Procedure, shortened: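 In vitro viability screen on Hs27 human fibroblasts, the same cells that serve as hosts in the parasite proliferation assay. IC50 is reported with confidence intervals.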

[2] = tested on: HeLa wt cells; experiment: Cell viability MTT assay on HeLa wt cells; assay type: cell-based, human; conditions: for cytotoxicity against HeLa cells (in words): either human cell line
[3] = Antioxidant ABTS decolorization assay; conditions: relative to ascorbic acid
Procedure, shortened: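 Antioxidant capacity is read as ABTS radical decolorization. It is expressed relative to ascorbic acid as ascorbic acid equivalents in mol mol–1. Values are given with standard deviation.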

[4] = Stability experiments in DMSO; assay type: physicochemical; conditions: up to 40 °C, over 24 h

| Compound | cytotoxicity against Hs27 fibroblasts (in words) [1] | cytotoxicity against HeLa cells (in words) [2] | ascorbic acid equivalent antioxidant capacity (AEAC) [3] | other results |
| --- | --- | --- | --- | --- |
| COc1cc(C)cc2oc(-c3ccc(C(F)(F)F)cc3)cc(=O)c12 [8ad, 5-Methoxy-7-methyl-2-(4-(trifluoromethyl)phenyl)-4H-chromen-4-one] | noncytotoxic | noncytotoxic | – | – |
| COc1cc(OC)c2c(=O)cc(-c3ccc(C(F)(F)F)cc3)oc2c1 [8bd, 5,7-Dimethoxy-2-(4-(trifluoromethyl)phenyl)-4H-chromen-4-one] | noncytotoxic | noncytotoxic | – | – |
| COc1ccc(-c2cc(=O)c3c(OC)cc(C)c(-c4c(C)cc(OC)c5c(=O)cc(-c6ccc(OC)cc6)oc45)c3o2)cc1 [9aa, rac-5,5′-Dimethoxy-2,2′-bis(4-methoxyphenyl)-7,7′-dimethyl-4H,4′H-[8,8′-bichromene]-4,4′-dione] | – | – | 0.25 equiv ascorbic acid [mol mol^–1] | – |
| COc1cc(C)c(-c2c(C)cc(OC)c3c(=O)cc(-c4ccc(N(C)C)cc4)oc23)c2oc(-c3ccc(N(C)C)cc3)cc(=O)c12 [9ac, rac-2,2′-Bis(4-(dimethylamino)phenyl)-5,5′-dimethoxy-7,7′-dimethyl-4H,4′H-[8,8′-bichromene]-4,4′-dione] | – | – | 0.197 equiv ascorbic acid [mol mol^– | stability in DMSO [4]: stable |
| COc1cc(C)c(-c2c(C)cc(OC)c3c(=O)cc(-c4ccc(C(F)(F)F)cc4)oc23)c2oc(-c3ccc(C(F)(F)F)cc3)cc(=O)c12 [9ad, rac-5,5′-Dimethoxy-7,7′-dimethyl-2,2′-bis(4-(trifluoromethyl)phenyl)-4H,4′H-[8,8′-bichromene]-4,4′-dione] | noncytotoxic | noncytotoxic | – | – |
| COc1cc(OC)c2c(=O)cc(-c3ccc(C(F)(F)F)cc3)oc2c1-c1c(OC)cc(OC)c2c(=O)cc(-c3ccc(C(F)(F)F)cc3)oc12 [9bd, rac-5,5′,7,7′-Tetramethoxy-2,2′-bis(4-(trifluoromethyl)phenyl)-4H,4′H-[8,8′-bichromene]-4,4′-dione] | noncytotoxic | noncytotoxic | – | – |
| Cc1cc(O)c2c(=O)cc(-c3ccc(N(C)C)cc3)oc2c1-c1c(C)cc(O)c2c(=O)cc(-c3ccc(N(C)C)cc3)oc12 [compound 11, rac-2,2′-Bis(4-(dimethylamino)phenyl)-5,5′-dihydroxy-7,7′-dimethyl-4H,4′H-[8,8′-bichromene]-4,4′-dione] | – | – | 0.037 equiv ascorbic acid [mol mol^– | IC50 ([1]; Homo sapiens, HS27, 24 h, read-out: IC50 (Hs27)): > 200 µM; IC50 ([2]; Homo sapiens, HeLa, 48 h, read-out: IC50 (HeLa)): > 100 µM |
